According to ChEMBL document CHEMBL1123194, “Isozyme-specific enzyme inhibitors. 11. L-homocysteine-ATP S-C5' covalent adducts as inhibitors of rat methionine adenosyltransferases” (J Med Chem, 1986):
“And” between values parts separate entries of the source, which are not always exact repeats. Equal entries are not always repeated.

Experiments:
[1] = biological target: T1, S-adenosylmethionine synthetase (MAT 1 and MAT 2) (Rattus norvegicus, UniProt P13444+P18298); assay: Inhibition constant was evaluated on novikoff hepatoma (MAT-T) form of rat methionine adenosyltransferase, when ATP was the variable substrate (60 uM); type: protein assay; conditions: in the assay text read “120 uM” for “60 uM”
Method in brief: (§1)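 Rat MAT-2 and MAT-T, partially purified as described in earlier work. Assayed at 37 °C for 10 min in duplicate in 150 mM KCl, 15 mM MgCl2, 5 mM dithiothreitol, 50 mM Tris-HCl, pH 8.2, with L-[methyl-14C]methionine and MgATP. Six to eight levels of the variable substrate (0.5-4.0 × KM), two inhibitor levels plus no-inhibitor controls. Product captured on phosphocellulose disks and counted by scintillation. Blanks lacked ATP.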

[2] = biological target: T1, S-adenosylmethionine synthetase (MAT 1 and MAT 2); assay: Inhibition constant was evaluated with kidney (MAT-2) form of rat methionine adenosyltransferase, when methionine was the variable substrate (2 mM); type: protein assay; method in brief: as §1
[3] = biological target: S-adenosylmethionine synthase isoform type-2 (Rattus norvegicus, UniProt P18298); assay: Inhibition constant was evaluated with kidney Methionine adenosyltransferase II form of rat methionine adenosyltransferase, when ATP was the variable substrate (60 uM); method in brief: as §1
[4] = Michaelis constant (KM) was evaluated; type: ADME
[5] = biological target: T1, S-adenosylmethionine synthetase (MAT 1 and MAT 2); assay: Inhibition constant was evaluated on novikoff hepatoma (MAT-T) form of rat methionine adenosyltransferase, when methionine was the variable substrate (2 mM); type: protein assay; method in brief: as §1

Sequence of S-adenosylmethionine synthase isoform type-2 (P18298 whole entry, canonical isoform): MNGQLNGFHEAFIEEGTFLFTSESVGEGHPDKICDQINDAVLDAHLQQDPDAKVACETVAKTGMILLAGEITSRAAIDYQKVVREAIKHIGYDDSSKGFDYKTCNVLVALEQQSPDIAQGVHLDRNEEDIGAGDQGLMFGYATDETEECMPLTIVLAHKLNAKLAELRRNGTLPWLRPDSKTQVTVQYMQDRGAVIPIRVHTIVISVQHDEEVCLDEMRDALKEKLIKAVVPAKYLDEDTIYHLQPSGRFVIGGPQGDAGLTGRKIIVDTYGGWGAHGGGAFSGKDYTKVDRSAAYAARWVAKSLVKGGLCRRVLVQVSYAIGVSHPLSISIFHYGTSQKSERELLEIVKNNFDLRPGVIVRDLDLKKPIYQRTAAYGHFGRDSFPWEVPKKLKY

Ki [1] [µM]	Ki [2] [µM]	Ki [3] [µM]	Km [4]	Ki [5] [µM]	Compound
11	26	16		38	Nc1ncnc2c1ncn2[C@@H]1O[C@H](C(CP(=O)(O)OP(=O)(O)NP(=O)(O)O)SCCC(N)C(=O)O)[C@@H](O)[C@H]1O (stereo not given in full)
81		140			Nc1ncnc2c1ncn2[C@@H]1O[C@H](C(CP(=O)(O)OP(=O)(O)OP(=O)(O)O)[S+]([O-])CCC(N)C(=O)O)[C@@H](O)[C@H]1O (stereo not given in full)
			75 µM and 310 µM		Nc1ncnc2c1ncn2C1OC(CCP(=O)(O)OP(=O)(O)OP(=O)(O)O)[C@@H](O)[C@H]1O (stereo not given in full)

The remaining lines, values behind:

Compound	Ki [1] [µM]	Ki [2] [µM]	Ki [3] [µM]	Km [4]	Ki [5] [µM]
Nc1ncnc2c1ncn2[C@@H]1O[C@H](C(CP(=O)(O)OP(=O)(O)OP(=O)(O)O)SCCC(N)C(=O)O)[C@@H](O)[C@H]1O (single isomer, unassigned; epimer 1)	32	62	39		
Nc1ncnc2c1ncn2[C@@H]1O[C@H](COP(=O)(O)OP(=O)(O)OP(=O)(O)O)[C@@H](O)[C@H]1O				140 µM	
CSCC[C@H](N)C(=O)O [METHIONINE]				5 µM and 15 µM	
Nc1ncnc2c1ncn2[C@@H]1O[C@H](C(CP(=O)(O)OP(=O)(O)OP(=O)(O)O)SCCC(N)C(=O)O)[C@@H](O)[C@H]1O (single isomer, unassigned; epimer 2)	148	200	180		
